Assay results as given in ChEMBL document CHEMBL1124990, “Propenyl carboxamide derivatives as antagonists of platelet activating factor” (J Med Chem, 1990).

How the values were obtained:
Format in all cases: functional
Cavia porcellus [1] = experiment: Dose that caused significant inhibition of the platelet activating factor-induced bronchoconstriction in guinea pig after intravenous administration; conditions: read-out: ID50 (the source's name)
How it was run: (§1)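 Male Hartley guinea pigs (400–600 g), urethane-anesthetized (2 g/kg ip), jugular cannula; propranolol given 5 min before PAF; succinylcholine (1.2 mg/kg iv) then ventilation at 40 breaths/min, 4.0 cm³ stroke. Drug or vehicle iv 1 min before PAF 1 μg/kg iv. Tracheal pressure change averaged over four control and four treated animals, expressed as % inhibition; screen at 1 mg/kg.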

Cavia porcellus [2] = experiment: In vivo inhibition of the platelet activating factor-induced bronchoconstriction after 2 hr at dose 50 mg/kg administered perorally in guinea pig; conditions: route oral
How it was run: (§2)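 Oral dosing of 50 mg/kg, either 2 h or 6 h before iv PAF challenge (1 μg/kg), in urethane-anesthetized male Hartley guinea pigs (400–600 g). Animals were propranolol-pretreated, paralysed with succinylcholine and ventilated. Tracheal pressure change averaged over four vehicle and four drug-treated animals and reported as % inhibition.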

Cavia porcellus [3] = experiment: In vivo inhibition of the platelet activating factor-induced bronchoconstriction at dose 1.0 mg/kg administered intravenous in guinea pig; how it was run: as §1
Cavia porcellus [4] = experiment: Dose that caused significant inhibition of the platelet activating factor-induced bronchoconstriction in guinea pig after peroral administration; conditions: po, read-out: ID50 (the source's name)
How it was run: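 Male Hartley guinea pigs (400–600 g), urethane-anesthetized (2 g/kg ip), jugular cannula, propranolol pretreatment, succinylcholine paralysis and ventilation. Compound or vehicle given orally 2 h before iv PAF challenge (1 μg/kg). Tracheal pressure rise averaged over four control and four dosed animals, giving % inhibition.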

Cavia porcellus [5] = experiment: In vivo inhibition of the platelet activating factor-induced bronchoconstriction after 6 hr at dose 50 mg/kg administered perorally in guinea pig; conditions: route oral; how it was run: as §2

| Structure (SMILES) | ED50 (Cavia porcellus [1]) [mg/kg] | inhibition in vivo at 50 mg/kg (Cavia porcellus [2]) [%] | inhibition in vivo at 1 mg/kg (Cavia porcellus [3]) [%] | ED50 (Cavia porcellus [4]) [mg/kg] | inhibition in vivo at 50 mg/kg (Cavia porcellus [5]) [%] |
| --- | --- | --- | --- | --- | --- |
| CCCCc1c(/C=C/C(=O)N[C@@H](C)CCCc2cccnc2)cc(OC)c2ccc(OC)cc12 | 0.44 | 16 | 80 | – | – |
| COc1ccc(C2=C(/C=C/C(=O)N[C@@H](C)CCCc3cccnc3)CCc3cc(OC)ccc32)cc1 | 0.15 | 75 | 95 | 17 | 1 |
| CCCCCC1=C(/C=C/C(=O)N[C@@H](C)CCCc2cccnc2)Cc2cc(OC)ccc21 | 0.05 | 0 | 96 | – | – |
| CCCCc1c(/C=C/C(=O)N[C@@H](C)CCCc2cccnc2)ccc2ccc(OC)cc12 | – | – | 0 | – | – |
| CCCCC1=C(/C=C/C(=O)N[C@@H](C)CCCc2cccnc2)CCc2cc(OC)ccc21 | 0.46 | 50 | 94 | 50 | – |
| CCCCCc1c(/C=C/C(=O)N[C@@H](C)CCCc2cccnc2)oc2cc(OC)ccc12 | 0.06 | 0 | 89 | – | – |
| CCCCC/C(=C\C=C\C(=O)N[C@@H](C)CCCc1cccnc1)c1ccc(OC)cc1 | 0.05 | 100 | 99 | 4.1 | 71 |
| CCCCCc1c(/C=C/C(=O)N[C@@H](C)CCCc2cccnc2)sc2cc(OC)ccc12 | 0.11 | 97 | 98 | 5.4 | 97 |
| COc1ccc(-c2c(/C=C/C(=O)N[C@@H](C)CCCc3cccnc3)ccc3cc(OC)ccc23)cc1 | 0.18 | 79 | 92 | 12 | 55 |
| CCCCc1c(/C=C/C(=O)N[C@@H](C)CCCc2cccnc2)cc(OC)c2ccccc12 | 0.11 | 95 | 90 | 2.8 | 52 |
| CCCCc1c(/C=C/C(=O)N[C@@H](C)CCCc2cccnc2)ccc2c(OC)cccc12 | 1 | 4 | 50 | – | – |
| CCCCc1c(/C=C/C(=O)N[C@@H](C)CCCc2cccnc2)ccc2cc(OC)ccc12 | 0.45 | 92 | 95 | 4.2 | 71 |
| CCCCCc1c(/C=C/C(=O)N[C@@H](CC)CCCc2cccnc2)n(C)c2cc(OC)ccc12 | 0.07 | 99 | 98 | 3 | 96 |
